Measurements as given in ChEMBL document CHEMBL1126882, “Orally active central dopamine and serotonin receptor ligands: 5-, 6-, 7-, and 8-[[trifluoromethyl)sulfonyl]oxy]-2-(di-n-propylamino)tetralins and the formation of active metabolites in vivo” (J Med Chem, 1993).
Calls of active or inactive are those of the source. The calls are words filed in the database; no cut-off is given here.

How the values were obtained:
[1] = target: T1, Dopamine receptor (Rattus norvegicus) (UniProt P25115+P19020+P30729+P18901+P61169); assay: Effective dose for half-maximal decrease in the accumulation of DOPA in reserpinized rat brain striatal area by sc administration; format: functional, organism-based
Method in brief: (§1)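 Male Sprague-Dawley rats (200-300 g) got reserpine 5 mg/kg sc 18 h before. The test drug (saline) was given sc or po (po rats fasted 18 h), with NSD 1015, 30 min before decapitation. DOPA and 5-HTP in limbic, striatal and hemispheral tissue were measured by HPLC-ED. ED50 (half-maximal decrease) was taken from 4-6-dose curves, with deviation estimated graphically from SEM.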

Rattus norvegicus [2] = species: Rattus norvegicus; assay: DA agonist induced behavior was charecterised by increased locomotion, sniffing and licking.++ indicates high intensity of behavioral effect; format: functional, organism-based
Method in brief: (§2)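 Male Sprague-Dawley rats (200-300 g) given reserpine 5 mg/kg sc in the neck 18 h before testing. The test compound, in 0.9% saline, was given sc in the neck (n = 4-5). Rats were placed singly in photocell motility meters right after dosing. Counts were recorded over 30 min, alongside gross behavioural observation of 5-HT and DA signs. Statistics: ANOVA with Fischer's PLSD versus reserpine controls.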

Rattus norvegicus [3] = assay: Effective dose for half-maximal decrease in the accumulation of 5-hydroxytryptophan (5-HTP) in reserpinized rat brain limbic area by po administration; Inactive; format: functional, organism-based; method in brief: as §1
Rattus norvegicus [4] = assay: post-synaptic agonistic effects by increase in locomotor activity at the dose of 0.08 umol/kg, sc in reserpinized rat; format: functional; method in brief: as §2
Rattus norvegicus [5] = assay: Effective dose for half-maximal decrease in the accumulation of 5-hydroxytryptophan (5-HTP) in reserpinized rat brain hemispheral area by po administration; Inactive; format: functional, organism-based; method in brief: as §1
Rattus norvegicus [6] = assay: Effective dose for half-maximal decrease in the accumulation of 5-hydroxytryptophan (5-HTP) in reserpinized rat brain striatal area by po administration; Inactive; format: functional, organism-based; method in brief: as §1
[7] = target: T1, Dopamine receptor (Rattus norvegicus); assay: Effective dose for half-maximal decrease in the accumulation of DOPA in reserpinized rat brain limbic area by po administration; format: functional, organism-based; method in brief: as §1
[8] = target: T1, Dopamine receptor (Rattus norvegicus); assay: Effective dose for half-maximal decrease in the accumulation of DOPA in reserpinized rat brain limbic area by sc administration; format: functional, organism-based; method in brief: as §1
[9] = target: T1, Dopamine receptor (Rattus norvegicus); assay: Effective dose for half-maximal decrease in the accumulation of DOPA in reserpinized rat brain hemispheral area by po administration; format: functional, organism-based; method in brief: as §1
[10] = target: T1, Dopamine receptor (Rattus norvegicus); assay: Effective dose for half-maximal decrease in the accumulation of DOPA in reserpinized rat brain striatal area by sc administration; Inactive; format: functional, organism-based; method in brief: as §1
[11] = target: T2, 5-hydroxytryptamine receptor 1A (Rattus norvegicus, UniProt P19327); assay: (§3) Binding affinity against 5-hydroxytryptamine 1A receptor in homogenated rat brain tissue, using by [3H]8-OH-DPAT as radioligand; format: tissue-based
T2 sequence (P19327 whole entry): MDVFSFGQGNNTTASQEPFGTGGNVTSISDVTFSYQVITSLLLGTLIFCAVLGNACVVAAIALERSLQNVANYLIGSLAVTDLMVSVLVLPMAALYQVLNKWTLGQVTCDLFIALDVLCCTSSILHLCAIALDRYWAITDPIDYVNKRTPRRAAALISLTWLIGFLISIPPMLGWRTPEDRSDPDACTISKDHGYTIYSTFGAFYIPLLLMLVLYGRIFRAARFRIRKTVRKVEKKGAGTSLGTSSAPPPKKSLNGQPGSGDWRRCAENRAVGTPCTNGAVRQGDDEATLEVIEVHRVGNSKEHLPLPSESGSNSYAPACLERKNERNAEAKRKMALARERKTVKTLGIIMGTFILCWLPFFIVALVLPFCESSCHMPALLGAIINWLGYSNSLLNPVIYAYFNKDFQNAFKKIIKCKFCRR
Method in brief: (§4)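 Rat brain homogenate was washed and preincubated in 50 mM Tris (pH 8.0) containing NaCl, CaCl2 and MgCl2, plus 10 μM pargyline. Nonspecific binding was defined with 10 μM 5-HT. Six drug concentrations (10⁻⁴-10⁻⁹ M) were tested, triplicate or single run. IC50 came from a semilog plot with linear regression.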

[12] = target: T1, Dopamine receptor (Rattus norvegicus); assay: Effective dose for half-maximal decrease in the accumulation of DOPA in reserpinized rat brain limbic area by sc administration; Inactive; format: functional, organism-based; method in brief: as §1
[13] = target: T1, Dopamine receptor (Rattus norvegicus); assay: Effective dose for half-maximal decrease in the accumulation of DOPA in reserpinized rat brain striatal area by po administration; format: functional, organism-based; method in brief: as §1
[14] = target: T1, Dopamine receptor (Rattus norvegicus); assay: Effective dose for half-maximal decrease in the accumulation of DOPA in reserpinized rat brain hemispheral area by sc administration; Inactive; format: functional, organism-based; method in brief: as §1
[15] = Effective dose for half-maximal decrease in the accumulation of 5-hydroxytryptophan (5-HTP) in reserpinized rat brain hemispheral area by sc administration; format: functional; method in brief: as §1
[16] = Effective dose for half-maximal decrease in the accumulation of 5-hydroxytryptophan (5-HTP) in reserpinized rat brain limbic area by po administration; format: functional; method in brief: as §1
[17] = target: T1, Dopamine receptor (Rattus norvegicus); assay: Effective dose for half-maximal decrease in the accumulation of DOPA in reserpinized rat brain hemispheral area by po administration; Inactive; format: functional, organism-based; method in brief: as §1
[18] = Effective dose for half-maximal decrease in the accumulation of 5-hydroxytryptophan (5-HTP) in reserpinized rat brain limbic area by sc administration; format: functional; method in brief: as §1
[19] = Effective dose for half-maximal decrease in the accumulation of 5-hydroxytryptophan (5-HTP) in reserpinized rat brain hemispheral area by po administration; format: functional; method in brief: as §1
[20] = Effective dose for half-maximal decrease in the accumulation of 5-hydroxytryptophan (5-HTP) in reserpinized rat brain striatal area by po administration; format: functional; method in brief: as §1
[21] = target: T2, 5-hydroxytryptamine receptor 1A; assay: as §3; format: tissue-based; remark: listed apart in the source
Method in brief: as §4, with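 “pargyline. It was incubated with 1 nM [3H]-8-OH-DPAT (final) for 15 min at 37 °C, then vacuum-filtered and counted by scintillation.” for “pargyline.”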

D(2) dopamine receptor = D(2) dopamine receptor (Rattus norvegicus, UniProt P61169); assay: Binding affinity against dopamine receptor D2 in homogenated rat brain tissue, using by [3H]spiperone as radioligand; format: tissue-based
Sequence of D(2) dopamine receptor (P61169 whole entry): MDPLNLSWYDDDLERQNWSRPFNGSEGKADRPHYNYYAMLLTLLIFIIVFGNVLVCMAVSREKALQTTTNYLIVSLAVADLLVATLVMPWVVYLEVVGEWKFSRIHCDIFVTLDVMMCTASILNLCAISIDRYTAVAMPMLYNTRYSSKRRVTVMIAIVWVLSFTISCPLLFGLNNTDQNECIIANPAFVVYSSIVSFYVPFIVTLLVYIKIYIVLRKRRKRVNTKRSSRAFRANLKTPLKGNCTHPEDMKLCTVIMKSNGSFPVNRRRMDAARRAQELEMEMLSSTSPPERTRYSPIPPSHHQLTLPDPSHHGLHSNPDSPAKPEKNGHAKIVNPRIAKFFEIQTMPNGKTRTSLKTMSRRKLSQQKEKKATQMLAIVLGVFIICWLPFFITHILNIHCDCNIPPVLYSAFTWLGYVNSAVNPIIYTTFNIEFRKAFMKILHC
Method in brief: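 Rat striatal membranes were prepared in 50 mM potassium phosphate (pH 7.4). They were incubated with 0.5 nM [3H]spiperone (3 mg original tissue) for 10 min at 37 °C. Specific binding was defined with 10 μM 6,7-ADTN. Six drug concentrations (10⁻⁴-10⁻⁹ M) were tested, in triplicate or in a single experiment.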

[22] = Effective dose for half-maximal decrease in the accumulation of 5-hydroxytryptophan (5-HTP) in reserpinized rat brain striatal area by sc administration; format: functional; method in brief: as §1

**Q.** With CCCN(CCC)C1CCc2c(O)cccc2C1 (stereo not drawn) [5-OH-DPAT] as the molecule, how does the ED50 [1] read?
**A.** The ED50 was 0.01 µmol/kg.

**Q.** And the Behavioral observation (Rattus norvegicus [2])?
**A.** The Behavioral observation was “Active”.

**Q.** And the ED50 (Rattus norvegicus [3])?
**A.** Its ED50 is “inactive”.

**Q.** What about the Counts/30 (Rattus norvegicus [4]) of the same molecule?
**A.** The Counts/30 was 60 min.

**Q.** What about the ED50 (Rattus norvegicus [5]) of the same molecule?
**A.** Its ED50 is “inactive”.

**Q.** And the ED50 (Rattus norvegicus [6])?
**A.** The ED50 was “inactive”.

**Q.** And the ED50 [7]?
**A.** The ED50 was 0.7 µmol/kg.

**Q.** And the ED50 [8]?
**A.** Its ED50 is 0.01 µmol/kg.

**Q.** What about the ED50 [9] of the same molecule?
**A.** The ED50 was 4 µmol/kg.

**Q.** What about the ED50 [10] of the same molecule?
**A.** The ED50 was “inactive”.

**Q.** And the Ki [11]?
**A.** The Ki was 1040 nM.

**Q.** What about the ED50 [12] of the same molecule?
**A.** The ED50 was “inactive”.

**Q.** What about the ED50 [13] of the same molecule?
**A.** The ED50 was 0.5 µmol/kg.

**Q.** And the ED50 [14]?
**A.** Its ED50 is “inactive”.

**Q.** What does the source list for CCCN(CCC)C1CCc2cccc(OC)c2C1 (stereo not drawn)?
**A.** ED50 [15]: 0.2 µmol/kg; ED50 [16]: 3.2 µmol/kg; ED50 [7]: 5.5 µmol/kg; ED50 [17]: inactive; ED50 [10]: inactive; ED50 [18]: 0.3 µmol/kg; ED50 [19]: 2.3 µmol/kg; ED50 [12]: inactive; ED50 [13]: 12.5 µmol/kg; ED50 [14]: inactive; ED50 [20]: 3.2 µmol/kg; Ki [21]: 10 nM; Ki (D(2) dopamine receptor): 160 nM; ED50 [22]: 0.3 µmol/kg
